Data: BindingDB's records for doi:10.1021/jm970240y (Sanofi Recherche, 1997)
pIC50: −log10 of the molar value.

What follows are compounds tested against Integrin alpha-IIb/beta-3 (Homo sapiens, UniProt P08514+P05106) (assay: In vitro inhibition of ADP-induced (2.5 uM) human platelet aggregation.).
Outline: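 Human PRP from citrated blood (0.38% final) of unmedicated donors, spun 1000g 10 min; compound added in DMSO (0.01% final) 1 min before 2.5 μM ADP. Aggregation by Born method, measured as maximum curve height; percent inhibition calculated against vehicle-alone aggregation.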

Integrin alpha-IIb/beta-3, sequence (P05106 27-788 limits assumed): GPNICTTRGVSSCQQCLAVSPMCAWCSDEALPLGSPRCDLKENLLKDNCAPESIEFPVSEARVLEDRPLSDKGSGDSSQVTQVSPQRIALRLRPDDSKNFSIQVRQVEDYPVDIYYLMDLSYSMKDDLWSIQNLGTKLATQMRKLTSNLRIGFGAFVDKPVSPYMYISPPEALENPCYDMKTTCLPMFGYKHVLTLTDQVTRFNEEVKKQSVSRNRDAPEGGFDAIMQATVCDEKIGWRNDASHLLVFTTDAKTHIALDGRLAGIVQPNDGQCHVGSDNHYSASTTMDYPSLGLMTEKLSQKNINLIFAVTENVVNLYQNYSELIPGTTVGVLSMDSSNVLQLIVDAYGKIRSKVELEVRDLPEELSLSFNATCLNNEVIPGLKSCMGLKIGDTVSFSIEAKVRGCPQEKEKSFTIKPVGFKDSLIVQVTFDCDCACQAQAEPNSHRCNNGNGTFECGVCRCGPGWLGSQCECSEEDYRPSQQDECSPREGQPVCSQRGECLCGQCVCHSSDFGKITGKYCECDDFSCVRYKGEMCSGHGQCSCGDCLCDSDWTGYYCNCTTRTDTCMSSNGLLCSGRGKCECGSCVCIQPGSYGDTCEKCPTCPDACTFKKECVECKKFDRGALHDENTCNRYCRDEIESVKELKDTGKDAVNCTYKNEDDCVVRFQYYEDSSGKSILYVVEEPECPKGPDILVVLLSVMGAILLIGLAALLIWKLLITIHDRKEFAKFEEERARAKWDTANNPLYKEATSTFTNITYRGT
Integrin alpha-IIb/beta-3, sequence (P08514 32-887 limits assumed): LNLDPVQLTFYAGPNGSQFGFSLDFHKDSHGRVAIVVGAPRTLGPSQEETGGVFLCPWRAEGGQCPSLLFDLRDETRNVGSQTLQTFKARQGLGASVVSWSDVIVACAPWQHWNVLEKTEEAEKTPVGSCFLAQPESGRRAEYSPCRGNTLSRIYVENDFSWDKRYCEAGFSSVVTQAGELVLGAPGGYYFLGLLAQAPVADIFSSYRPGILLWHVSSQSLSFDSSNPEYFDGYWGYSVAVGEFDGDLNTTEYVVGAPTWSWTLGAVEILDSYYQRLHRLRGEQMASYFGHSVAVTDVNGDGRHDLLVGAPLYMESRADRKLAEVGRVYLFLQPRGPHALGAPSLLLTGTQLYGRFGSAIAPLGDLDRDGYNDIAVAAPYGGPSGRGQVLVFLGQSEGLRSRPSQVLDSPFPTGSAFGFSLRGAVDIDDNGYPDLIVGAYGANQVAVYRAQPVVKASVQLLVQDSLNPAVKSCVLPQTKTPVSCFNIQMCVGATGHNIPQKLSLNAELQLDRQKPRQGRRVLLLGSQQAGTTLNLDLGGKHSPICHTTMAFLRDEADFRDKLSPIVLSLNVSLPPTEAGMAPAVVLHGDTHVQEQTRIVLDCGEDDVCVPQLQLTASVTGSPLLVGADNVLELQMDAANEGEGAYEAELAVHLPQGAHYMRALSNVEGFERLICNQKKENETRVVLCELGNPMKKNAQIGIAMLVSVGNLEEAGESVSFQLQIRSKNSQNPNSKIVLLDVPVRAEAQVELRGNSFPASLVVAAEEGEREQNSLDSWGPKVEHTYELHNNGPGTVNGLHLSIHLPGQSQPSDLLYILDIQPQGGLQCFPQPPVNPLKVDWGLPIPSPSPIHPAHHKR
Integrin alpha-IIb/beta-3, sequence (P08514 891-1039 limits assumed): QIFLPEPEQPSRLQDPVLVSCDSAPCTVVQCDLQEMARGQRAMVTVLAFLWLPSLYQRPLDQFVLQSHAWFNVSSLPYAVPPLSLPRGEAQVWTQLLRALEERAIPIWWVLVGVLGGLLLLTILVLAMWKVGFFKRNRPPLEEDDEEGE

Row | Compound | pIC50
1 | CC(C)(C(=O)O)N1CCC(Nc2nc(-c3ccc(C(=N)N)cc3)cs2)CC1 [2-{4-[4-(4-Carbamimidoyl-phenyl)-thiazol-2-ylamino]-piperidin-1-yl}-2-methyl-propionic acid] | < 5.00
2 | COC(=O)CC(C(=O)O)N1CCC(Nc2nc(-c3ccc(C(=N)N)cc3)cs2)CC1 (configuration not stated) [2-{4-[4-(4-Carbamimidoyl-phenyl)-thiazol-2-ylamino]-piperidin-1-yl}-succinic acid 4-methyl ester] | 7.07
3 | CC(C(=O)O)N1CCC(Nc2nc(-c3ccc(C(=N)N)cc3)cs2)CC1 (configuration not stated) [2-{4-[4-(4-carbamimidoyl-phenyl)-thiazol-2-ylamino]-piperidin-1-yl}-propionic acid] | 6.60
4 | N=C(N)c1ccc(-c2csc(N(CCC(=O)O)C3CCN(CC(=O)O)CC3)n2)cc1 [3-[[4-(4-Carbamimidoyl-phenyl)-thiazol-2-yl]-(1-carboxymethyl-piperidin-4-yl)-amino]-propionic acid] | 7.34
5 | N=C(N)c1ccc(-c2csc(NC3CCN(CCC(=O)O)CC3)n2)cc1 [3-{4-[4-(4-carbamimidoyl-phenyl)-thiazol-2-ylamino]-piperidin-1-yl}-propionic acid] | 5.74
6 | N=C(N)c1ccc(-c2csc(NC3CCN(C(C(=O)O)c4ccccc4Cl)CC3)n2)cc1 (configuration not stated) [4-[4-(4-carbamimidoyl-phenyl)-thiazol-2-ylamino]-piperidin-1-yl}-(2-chloro-phenyl)-acetic acid] | 5.22
7 | N=C(N)c1ccc(-c2csc(N(CCCC(=O)O)C3CCN(CC(=O)O)CC3)n2)cc1 [4-[[4-(4-Carbamimidoyl-phenyl)-thiazol-2-yl]-(1-carboxymethyl-piperidin-4-yl)-amino]-butyric acid] | 7.02
8 | N=C(N)c1ccc(-c2csc(N(Cc3ccccc3)C3CCN(CC(=O)O)CC3)n2)cc1 [(4-{Benzyl-[4-(4-carbamimidoyl-phenyl)-thiazol-2-yl]-amino}-piperidin-1-yl)-acetic acid] | 6.64
9 | CN(c1nc(-c2ccc(C(=N)N)cc2)cs1)C1CCN(CC(=O)O)CC1 [(4-{[4-(4-carbamimidoyl-phenyl)-thiazol-2-yl]-methyl-amino}-piperidin-1-yl)-acetic acid] | 6.80
10 | N=C(N)c1ccc(-c2csc(N(CC(=O)O)C3CCN(CC(=O)O)CC3)n2)cc1 [[[4-(4-Carbamimidoyl-phenyl)-thiazol-2-yl]-(1-carboxymethyl-piperidin-4-yl)-amino]-acetic acid] | 6.77
11 | N=C(N)c1ccc(-c2csc(NC3CCN(CC(=O)O)CC3)n2)cc1 [{4-[4-(4-Carbamimidoyl-phenyl)-thiazol-2-ylamino]-piperidin-1-yl}-acetic acid] | 7.38
12 | N=C(N)c1ccc(-c2csc(NC3CCN(C(C(=O)O)c4ccccc4)CC3)n2)cc1 (configuration not stated) [{4-[4-(4-Carbamimidoyl-phenyl)-thiazol-2-ylamino]-piperidin-1-yl}-phenyl-acetic acid] | 7.19
